Measured values reported in PMC3246390 (Organic & biomolecular chemistry, 2011).
Entries after “also recorded” stand apart in the source; their conditions may differ. Read-outs that look alike come from different tables or passages of the source.

Experiments:
mice [1] = type: in vivo; details: 5 µg intraperitoneal; for cytokine secretion (INF-γ and IL-4): IL-4 at 4h and INF-γ at 16h
Summary of the method: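 Each mouse received an intraperitoneal injection of 5 µg glycolipid (6"-modified α-GalCer analogues, galacturonic acid and α-d-fucopyranosyl types). Serum IL-4 was measured at 4 h and serum INF-γ at 16 h after injection.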

[2] = molecular target: T1, mouse Vα14Vβ8.2 NKT TCR (glycolipid presented by mouse CD1d) (Mus musculus, UniProt P11609); type: binding; details: for Kass / Kdiss: Langmuir 1:1 model; for Kdiss: TCR dissociation from mouse CD1d-glycolipid complex
T1 sequence (P11609 19-297): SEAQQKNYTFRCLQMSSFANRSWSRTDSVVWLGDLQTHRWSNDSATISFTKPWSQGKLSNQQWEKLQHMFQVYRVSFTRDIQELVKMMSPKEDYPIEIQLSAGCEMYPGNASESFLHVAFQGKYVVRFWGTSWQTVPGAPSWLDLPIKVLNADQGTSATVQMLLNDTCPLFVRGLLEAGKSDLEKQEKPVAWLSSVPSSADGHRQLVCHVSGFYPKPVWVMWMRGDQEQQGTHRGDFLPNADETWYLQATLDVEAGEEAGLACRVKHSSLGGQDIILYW
T1 sequence (P01887 21-119 partner): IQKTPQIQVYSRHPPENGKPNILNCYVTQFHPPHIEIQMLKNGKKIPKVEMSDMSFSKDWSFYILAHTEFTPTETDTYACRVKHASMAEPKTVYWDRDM
T1 sequence (P01849 1-110 partner): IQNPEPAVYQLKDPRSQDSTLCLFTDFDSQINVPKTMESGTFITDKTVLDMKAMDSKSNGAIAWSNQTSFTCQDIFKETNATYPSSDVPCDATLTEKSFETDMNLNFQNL

[3] = test system: lung and breast cancer in mice; details: lung and breast cancer (GSL-1’: mice bearing lung cancer, equal doses); cited from earlier work
mice [4] = details: i.v. administration; cited from earlier work
mice [5] = details: cited from earlier work
[6] = SPR, TCR binding to mouse CD1d-glycolipid complex
[7] = read-out: KD(Kdiss/Kass), SPR, TCR binding to mouse CD1d-glycolipid complex

| Molecule | cytokine secretion (INF-γ and IL-4) (mice [1]; serum) | Kass [2, 6] [M⁻¹ s⁻¹] | Kdiss ([2]; SPR) [s⁻¹] | Kd [2, 7] [nM] | further results |
| --- | --- | --- | --- | --- | --- |
| α-C-GalCer [compound 3, reference compound] |  |  |  |  | Th1/Th2 polarization (mice [1]; INF-γ versus IL-4): no polarization; IL-4 secretion (Th2 response) (mice [1]; serum, measured at 4h): strong Th2 response; INF-γ secretion (mice [1]; serum, measured at 16h): superior INF-γ inducer |
| 1-O-(6-deoxy-α-D-galactopyranosyl)-2-hexacosylamino-octadecane-1,3,4-triol [compound 12] | weak cytokine secretion; also recorded: low cytokine release | 100000 ± 20000 | 0.00648 ± 0.0018 | 74.4 ± 25 |  |
| 1-O-(α-D-galactopyranosyluronate)-2-hexacosylamino-octadecane-1,3,4-triol [compound 13] | minor cytokine secretion | 100000 ± 9000 |  | 165 ± 38.3 | efficacy towards cancer compared to α-GalCer [3]: more effective; secretion of INF-γ compared to α-GalCer (mice [4]): drastically lower secretion of INF-γ |
| CCCCCCCCCCCCCCCCCCCCCCCCCC(=O)N[C@@H](CO[C@H]1O[C@H](CO)[C@H](O)[C@H](O)[C@H]1O)[C@H](O)[C@H](O)CCCCCCCCCCCCCC [KRN7000 (1), α-galactosylceramide, reference compound] |  |  |  |  | Kd [2]: 11.2 ± 0.2 nM; kon ([2]; read-out: Kass): 130000 M⁻¹ s⁻¹; koff ([2]; read-out: Kdiss): 0.00145 s⁻¹ |
| CCCCCCCCCCCCCCC(O)C(O)C(CO[C@H]1O[C@H](C(=O)O)[C@H](O)[C@H](O)[C@H]1O)NC(=O)CCCCCc1ccccc1 (stereo partly drawn) [compound 14, 1-O-(α-D-galactopyranosyluronate)-2-(6-phenylhexanoyl)amino-octadecane-1,3,4-triol] | abolishes all activity; also recorded: low cytokine release | 110000 ± 6000 | 0.00811 ± 0.0012 | 75.3 ± 15.2 |  |
| 1-O-(6-deoxy-α-D-galactopyranosyl)-2-hexacosylamino-octadecane-1,3,4-triol [compound 4] |  | 80000 ± 3000 | 0.00526 ± 0.00029 | 64.8 ± 6 | IFN-γ induction compared to α-GalCer (mice [5]): superior to α-GalCer |
